Test results as given in PubChem BioAssay AID623954 (The Scripps Research Institute Molecular Screening Center, 2012).
Calls of active or inactive are those of the source.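 Rule for the calls: active = recombinant frequency cut at least fourfold versus the solvent-only control; inactive = reduction in recombinant frequency below fourfold.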

Test system: E. coli recBCD-deletion with H. pylori AddAB/RecA, Hfr recombination, colony count
Test: Hfr recombinant frequency reduction – colony formation, p(addAB), p(recA), 100 µM, counter-screen for AddAB inhibitor project, late-stage follow-up (AID 623954)
Details: at 100 µM; stronger effect = higher value
In short: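 Test system: E. coli ΔrecBCD recipient carrying H. pylori addAB, recA plasmids. Also added: HfrH donor at 1:10 donor-to-recipient ratio. Compound dosing: single dose of 100 µM compound. Measured by: differential plating counting His+ StrR recombinant colonies. Read-out: fold drop in recombinant frequency relative to DMSO. Benchmarks: DMSO-treated culture. Replication: two independent runs.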

Compound | fold reduction of recombinant frequency
CNC(=O)c1c(NC(=O)c2nc(SCc3ccccc3)ncc2Cl)sc2c1CCCC2 | 2 (inactive)
CCn1cc(C(=O)O)c(=O)c2cc(F)c(N3CCN(C(=S)Nc4cccc(C(F)(F)F)c4)CC3)cc21 | 8
N#Cc1c(NC(=O)c2ccc([N+](=O)[O-])o2)sc2c1CCC2 | 20
